Article PMC3728731 (Chemmedchem, 2013)
Where “and” joins values, the source holds several entries; their conditions need not be identical. Equal entries are not always repeated.

What was measured:
76 mammalian kinases = test: Mammalian kinase selectivity panel, whole panel; format: biochemical; conditions: 10 μM
TbGSK3 [1] = target: T1, TbGSK3 (Trypanosoma brucei brucei, UniProt Q388M1); test: TbGSK3 radiometric Flashplate potency assay; format: biochemical; conditions: for IC50: IC50 TbGSK3, Flashplate, 1 μM ATP (<KM); for fold less active than 8 against TbGSK3: compared with compound 8
T1 sequence (Q388M1 1-352): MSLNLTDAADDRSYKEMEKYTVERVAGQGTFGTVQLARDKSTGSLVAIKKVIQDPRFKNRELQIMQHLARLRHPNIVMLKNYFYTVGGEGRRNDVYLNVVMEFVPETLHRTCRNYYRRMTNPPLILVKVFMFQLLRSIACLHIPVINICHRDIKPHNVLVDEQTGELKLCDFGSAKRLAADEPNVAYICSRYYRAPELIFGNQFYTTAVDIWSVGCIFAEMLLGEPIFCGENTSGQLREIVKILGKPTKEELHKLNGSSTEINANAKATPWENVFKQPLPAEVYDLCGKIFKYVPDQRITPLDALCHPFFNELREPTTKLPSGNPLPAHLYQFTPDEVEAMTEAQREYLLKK
Procedure, shortened: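 Radiometric streptavidin Flashplate capture of biotinylated phosphoproduct. MBP-fused short TbGSK3 (2.5 nM), 1 μM biotinylated GSP2, 1 μM ATP plus 3.7 KBq [γ-³³P]ATP/well. 10-point titration, 30 μM–0.3 nM final, 1% DMSO. IC50 by four-parameter fit; ligand efficiency = [−RT ln(IC50)]/heavy-atom count.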

GSK3 = GSK3 (Homo sapiens, UniProt P49841); test: Mammalian kinase selectivity panel; format: biochemical; conditions: read-out: inhibition of GSK3
Procedure, shortened: (§1)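 Run by the University of Dundee DSTT mammalian panel, which then held 76 kinases. Test compound screened in duplicate at 10 μM. Each kinase assayed with ATP below its apparent K_M for ATP.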

CDK2-Cyclin A = CDK2-Cyclin A (Homo sapiens, UniProt P24941); test: Mammalian kinase selectivity panel; format: biochemical; conditions: read-out: inhibition of CDK2
Procedure, shortened: as §1

[2] = tested on: MRC5 (human lung fibroblast) cells; test: MRC5 proliferation assay; format: cell-based; conditions: T. brucei versus MRC5
Procedure, shortened: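 MRC5 human lung fibroblasts, 2×10³ cells/well, grown in MEM with 10% foetal bovine serum. Test compound from 50 μM to 0.5 nM. Incubated 69 h at 37 °C, 5% CO₂. Resazurin added (50 μM final), then a further 4 h under the same conditions. Read by fluorescence.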

HsGSK3β = HsGSK3β (Homo sapiens, UniProt P49841); test: HsGSK3β radiometric Flashplate assay; format: biochemical
TbGSK3 [3] = target: T1, TbGSK3; test: Mechanism of inhibition of TbGSK3; format: biochemical; conditions: for mechanism of inhibition: versus ATP, saturating GSP2
Procedure, shortened: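 Rates (CPM) measured at 10 test-compound concentrations × four ATP concentrations, GSP2 phosphopeptide saturating. Lineweaver–Burk plots examined for competitive, mixed or uncompetitive patterns; apparent K_i calculated.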

HsGSK3β, sequence (P49841 whole entry): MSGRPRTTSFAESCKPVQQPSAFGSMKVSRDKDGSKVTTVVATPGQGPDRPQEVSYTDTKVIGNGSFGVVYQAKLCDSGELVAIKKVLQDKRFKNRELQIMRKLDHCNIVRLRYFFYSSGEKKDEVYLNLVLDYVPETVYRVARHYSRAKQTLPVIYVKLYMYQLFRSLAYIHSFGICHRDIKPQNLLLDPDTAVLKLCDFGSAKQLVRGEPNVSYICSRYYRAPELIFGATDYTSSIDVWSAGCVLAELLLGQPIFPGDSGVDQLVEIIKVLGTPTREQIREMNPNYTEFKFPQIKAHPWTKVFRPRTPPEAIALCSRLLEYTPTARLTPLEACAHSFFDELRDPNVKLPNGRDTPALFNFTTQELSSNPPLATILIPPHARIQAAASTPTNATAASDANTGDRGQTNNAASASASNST
GSK3, sequence (P49841 whole entry): as above

SMILES | IC50 (TbGSK3 [1]) | fold less active than 8 against TbGSK3 (TbGSK3 [1]) | IC50 (HsGSK3β) [nM] | further results
CC(C)(C)C(=O)c1sc(NC2CCCCC2)nc1N [Compound 22, 1-(4-Amino-2-(cyclohexylamino)thiazol-5-yl)-2,2-dimethylpropan-1-one] | 12000 nM | ~300 fold |  | kinases of the panel inhibited at the >90 % level (76 mammalian kinases): did not inhibit any kinase at the >90 % level; inhibition at 10 µM (GSK3): > 70%; inhibition at 10 µM (CDK2-Cyclin A): > 70%; selectivity over the human MRC5 cell line [2]: > 150 fold
Nc1nc(NCC2CCCCC2)sc1C(=O)c1ccccc1 [Compound 20, (4-Amino-2-((cyclohexylmethyl)amino)thiazol-5-yl)(phenyl)methanone] | 700 nM |  | 20 | 
COc1cccc(OC)c1C(=O)c1sc(Nc2ccccc2)nc1N [Compound 15, (4-Amino-2-(phenylamino)thiazol-5-yl)(2,6-dimethoxyphenyl)methanone] | 400 nM |  | 2000 | fold less active than 14 against TbGSK3 (TbGSK3 [1]; compared with compound 14): over 10 fold
Nc1nc(NC2CCCCC2)sc1C(=O)c1ccccc1 [Compound 19, (4-Amino-2-(cyclohexylamino)thiazol-5-yl)(phenyl)methanone] | 190 nM and 200 nM | sixfold | 2 | Ki (TbGSK3 [3]): 250 ± 30 nM; mechanism of inhibition (TbGSK3 [3]): ATP-competitive
Nc1nc(Nc2ccccc2)sc1C(=O)c1c(F)cccc1F [Compound 14, (4-Amino-2-(phenylamino)thiazol-5-yl)(2,6-difluorophenyl)methanone] | 20 nM |  | 5 | Ki (TbGSK3 [3]): 50 ± 10 nM; mechanism of inhibition (TbGSK3 [3]): ATP-competitive

The next lines start with results.

IC50 (TbGSK3 [1]) | fold less active than 8 against TbGSK3 (TbGSK3 [1]) | IC50 (HsGSK3β) [nM] | SMILES | further results
100 nM |  | 5 | Nc1nc(Nc2ccccc2)sc1C(=O)c1cccc(Br)c1 [Compound 16, (4-Amino-2-(phenylamino)thiazol-5-yl)(3-bromophenyl)methanone] | 
60 nM |  | 2 | Cc1ccc(Nc2nc(N)c(C(=O)c3ccccc3)s2)cc1C [Compound 18, (4-Amino-2-((3,4-dimethylphenyl)amino)thiazol-5-yl)(phenyl)methanone] | 
200 nM | approximately 10 fold | 200 | Cc1cccc(C)c1Nc1nc(N)c(C(=O)c2ccccc2)s1 [Compound 17, (4-Amino-2-((2,6-dimethylphenyl)amino)thiazol-5-yl)(phenyl)methanone] | 
500 nM |  | 3 | Nc1nc(NCCc2ccccc2)sc1C(=O)c1ccccc1 [Compound 21, (4-Amino-2-(phenethylamino)thiazol-5-yl)(phenyl)methanone] | 
